From PubChem BioAssay
In the library only some 3.6% were active in any assay of this set; here they are far more common.
NR3A LBD binder: NR3A (human) ligand-binding domain modulation; Tm shift relative to glycine control, % at 25 µM; actives 2.5% (n = 340,000); NR3A LBD differential scanning fluorimetry, Tm shift; 0% = protein alone, 100% = glycine-bound protein; AID 1259313;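 active means melting temperature shift of at least 10% of the positive control shift, at one fixed dose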
NS3 helicase inh: blocks Hepatitis C virus NS3 helicase unwinding. inhibition, % at 10.9 µM. actives 0.56% (n = 290,000). NS3 helicase DNA unwinding, Cy5 molecular beacon fluorescence. AID 1800;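 active means inhibition above the mean of all tested compounds plus 3 SD, set per campaign, cut at about 35% in these data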
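assay system = NS3 helicase fragment of HCV | buffer or medium = MOPS pH 6.5, MgCl2, DTT, Tween20, BSA | timing = 60 min unwinding reaction at 25 °C after ATP addition | signal = Cy5 beacon fluorescence read at start and 1 h | read-out basis = % inhibition of unwinding | control set = low DMSO, high thioflavine S at 110 µM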
ZTA counter: blocks Epstein-Barr virus ZTA, an EBNA-1 counter-screen; AID 2234; P03206; actives 0.15% (n = 320,000); inhibition, % at 11 µM; ZTA-DNA binding, fluorescence polarization; in the data active means inhibition above about 33%
Target sequence (P03206 whole entry, looked up): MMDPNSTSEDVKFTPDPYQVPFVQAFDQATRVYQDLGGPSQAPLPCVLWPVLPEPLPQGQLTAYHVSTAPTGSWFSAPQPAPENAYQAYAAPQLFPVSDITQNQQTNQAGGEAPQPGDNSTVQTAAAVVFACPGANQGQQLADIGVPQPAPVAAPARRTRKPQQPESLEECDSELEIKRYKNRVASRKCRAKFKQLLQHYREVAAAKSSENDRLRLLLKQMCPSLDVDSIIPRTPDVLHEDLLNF
FGF22 binding: binders of recombinant human FGF22 by thermal shift. Q9HCT0. SYPRO orange fluorescence; percent of sucrose octasulfate shift, DMSO zero. activity (Tm shift, normalised), % at 9.99 µM. actives 1.5% (n = 340,000). AID 651658;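 active means mean Tm shift, scaled 0 neutral to 100 positive control, at about 1.3% or above, every replicate too, limit read from the data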
Target sequence (Q9HCT0 whole entry, looked up): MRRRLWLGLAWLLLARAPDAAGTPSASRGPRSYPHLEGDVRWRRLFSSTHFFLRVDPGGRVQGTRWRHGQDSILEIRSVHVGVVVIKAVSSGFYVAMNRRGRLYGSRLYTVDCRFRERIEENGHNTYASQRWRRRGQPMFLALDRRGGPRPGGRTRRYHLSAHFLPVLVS
FID counter: fluorescent intercalator displacement, NS3 helicase counter-screen; DNA fluorescent intercalator displacement, fluorescence; inhibition, % at 7.9 µM; actives 0.17% (n = 290,000); AID 1845; in the data active means inhibition above about 37%;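 further: higher means more ethidium bromide displaced from hairpin DNA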
EBNA-1 inh: blocks EBNA-1 binding to DNA | EBNA-1 DNA binding, fluorescence polarization | inhibition, % at 14.8 µM | actives 0.34% (n = 300,000); in the data active means inhibition above about 28%
Hits are given with their value; i = inactive; nt = no result shown.

SMILES | NR3A LBD binder | NS3 helicase inh | ZTA counter | FGF22 binding | FID counter | EBNA-1 inh
Cn1c(=O)c(NCCc2ccccc2)c2c3c(cccc31)C(=O)c1ccccc1-2 | 43 | i | i | nt | i | i
CCC1(C)Cc2c(sc(NC(=S)NC(=O)c3ccccc3)c2C#N)CO1 (stereo unspecified) | 22 | i | i | i | i | i
Fc1ccc(-c2nnc3ccccn23)cc1 | i | i | nt | 43 | i | nt
C/C(=N\Nc1ccc([N+](=O)[O-])cc1)c1cc2ccccc2o1 | 27.1 | i | i | 43.7 | i | i
CC(=O)Nc1nc2ccc(NC(=O)c3ccco3)cc2s1 | i | i | i | nt | i | i
COc1cc(C(=O)O/N=C(\N)c2cccc([N+](=O)[O-])c2)cc(OC)c1OC | 14 | i | i | i | i | i
CCCNC(=O)c1cc(C2CCCCN2C(=O)c2ccc3ccccc3c2)on1 (stereo unspecified) | nt | nt | nt | i | nt | nt
O=C(NCC(c1ccc(F)cc1)N1CCOCC1)c1cc(F)c(F)c(F)c1F (stereo unspecified) | i | i | i | 43 | i | i
C=CCCN(C1CCCC1)S(=O)(=O)c1ccccc1Br | i | nt | i | i | nt | i
CC(=O)Nc1ccc(S(=O)(=O)Nc2nc3ccccc3nc2-n2ccc(=NC(=O)c3ccc(F)cc3)cc2)cc1 | 36.0 | i | i | i | i | i
O=C(Nc1cccc(-c2cn3cccnc3n2)c1)Nc1ccccc1F | 12 | i | i | i | i | i
C[C@@H]1CCCCO[C@H](CN(C)Cc2ccncc2)[C@H](C)CN([C@H](C)CO)C(=O)c2cc(NC(=O)Nc3ccc(F)cc3)ccc2O1 | nt | nt | nt | i | nt | nt
C[C@H](CO)N1C[C@H](C)[C@H](CN(C)S(=O)(=O)c2ccc(F)cc2)OCCCC[C@H](C)Oc2ccc(NC(=O)Nc3ccccc3)cc2C1=O | nt | nt | nt | i | nt | nt
COCC(=O)N1[C@H](C#N)[C@H](c2ccc(C3=CCCC3)cc2)[C@@H]1CO | nt | nt | nt | i | nt | nt
Cc1nc(C)c(-c2csc(Nc3cccc(O)c3)n2)s1 | 20 | i | i | i | i | i
Cc1ccc(NC(=O)c2cnccn2)cc1S(=O)(=O)N1CCCCCC1 | i | nt | nt | 43 | nt | nt
COc1ccc(CCNC(=O)Nc2cccc([N+](=O)[O-])c2)cc1 | i | i | i | i | i | i
Cc1sc(NC(=O)Nc2ccccc2)c(C(N)=O)c1C | 13 | i | i | i | i | i
CCCCCn1c(SCC(=O)OCC)nc2cc(C(=O)N3CCC(C(N)=O)CC3)ccc2c1=O | i | i | i | nt | i | i
C[C@@H](NC(=O)C[C@H]1C=C[C@H](NC(=O)C2CC2)[C@@H](CO)O1)c1ccccc1 | nt | nt | nt | i | nt | nt
CO/N=C/C(C#N)c1ncc(C(F)(F)F)cc1Cl (stereo unspecified) | i | i | i | i | i | i
O=C(NC1CCCCC1)C(c1ccc2ncccc2c1)N(Cc1cccs1)C(=O)c1cccs1 (stereo unspecified) | 14.2 | i | i | nt | i | i
CC(C)NC(=O)Nc1ccc2c(c1)C(=O)N([C@H](C)CO)C[C@@H](C)[C@H](CN(C)Cc1ccc(-c3ccccc3)cc1)O2 | nt | nt | nt | i | nt | nt
CN1CCN(c2nc(-c3ccccc3)c3cc(Cl)ccc3n2)CC1 | i | i | i | nt | i | i
COCC(=O)N(C)C[C@@H]1Oc2cc(-c3ccc(C)cc3)ccc2S(=O)(=O)N([C@@H](C)CO)C[C@H]1C | nt | nt | nt | i | nt | nt
SMILES | NR3A LBD binder | NS3 helicase inh | ZTA counter | FGF22 binding | FID counter | EBNA-1 inh
CCC(CC)=NNc1ccc([N+](=O)[O-])cc1[N+](=O)[O-] | i | i | i | 43 | i | i
CN(C(=O)CSc1nc2ccccc2s1)c1c(N)n(Cc2ccccc2)c(=O)[nH]c1=O | i | i | i | 43 | i | i
C#CCOCCOCCOCCNc1nc(N2CCN(C(=O)CCCCCCCCCCNC(=O)[C@@H](CCSC)n3cc(CCO)nn3)CC2)nc(N2CCN(C(=O)CCCCCCCCCCNC(=O)[C@H](CO)n3cc(CCCCCN)nn3)CC2)n1 | i | nt | i | nt | nt | i
CC1(c2ccccc2)NC(=O)N(N)C1=O (stereo unspecified) | i | i | i | 43 | i | i
CC(NS(=O)(=O)c1ccccc1)C(=O)Nc1ccc(S(N)(=O)=O)cc1 (stereo unspecified) | i | i | i | nt | i | i
Cc1cc(C(=O)COC(=O)c2ccc(NC(=O)CC#N)cc2)c(C)n1-c1ccc(OC(F)F)cc1 | 16.8 | nt | nt | i | nt | nt
COc1ccc(C(=O)N/N=C2/SCC(=O)N2Cc2ccc3c(c2)OCO3)cc1OC | 11 | i | i | nt | i | i
Cc1cccc(NC(=O)CN2C(=O)S/C(=C\C(=O)Nc3ccc(Cl)cc3)C2=O)c1 | i | i | i | nt | i | i
CO[C@H]1CN(C)C(=O)c2cccc(C#N)c2OC[C@@H]2O[C@H](CC[C@H]2OC)CCN(C)C(=O)[C@H]1C | nt | nt | nt | i | nt | nt
O=[N+]([O-])c1cc(CN2CCN(c3ccccc3)CC2)c(O)c2ncccc12 | i | i | i | 43 | i | i
Cc1cc(C)c(S(N)(=O)=O)c(C)c1N(C)S(=O)(=O)c1ccccc1 | i | i | i | i | i | i
CC(C)S(=O)(=O)c1csc(NC(=O)Nc2cccc([N+](=O)[O-])c2)c1Cl | 29 | i | i | i | i | i
COc1cc2c(cc1OC)/C(=C/C(=O)N1CCOCC1)NC(C)(C)C2 | 11 | i | i | nt | i | i
CC(C)C#Cc1cnc2c(c1)C(=O)N([C@@H](C)CO)C[C@@H](C)[C@@H](CN(C)C(=O)Nc1ccc(F)cc1)O2 | nt | nt | nt | i | nt | nt
CNC(=O)c1ccsc1NC(=O)CCS(=O)(=O)c1ccc(C)cc1 | i | nt | i | i | nt | i
CC(=O)Nc1ccc(S(=O)(=O)NCC(=O)OCC(=O)NCc2ccc3c(c2)OCO3)cc1 | i | nt | nt | 44 | nt | nt
COc1ccc(CN(C)C[C@H]2OCc3cn(nn3)CCCC(=O)N([C@@H](C)CO)C[C@H]2C)cc1 | nt | nt | nt | i | nt | nt
CCc1ccc(CCC(=O)Nc2ccc(Br)cc2)o1 | i | i | i | i | i | i
N#CC1=C(N)NC(SCC(=O)c2ccc(Br)cc2)=C(C#N)C12CCCCC2 | 17 | i | i | i | i | i
CC1=NNC(=O)C1CCC(=O)N/N=C(/C)c1ccc([N+](=O)[O-])cc1 (stereo unspecified) | i | i | i | 43.0 | i | i
Cc1noc(C)c1NC(=O)N(C)C[C@@H]1Oc2ccc(NC(=O)NC(C)C)cc2C(=O)N([C@@H](C)CO)C[C@@H]1C | nt | nt | nt | i | nt | nt
O=C(C[C@H]1C=C[C@@H](NS(=O)(=O)c2cccc(F)c2)[C@@H](CO)O1)N1CCCCC1 | nt | nt | nt | i | nt | nt
Cc1ccc(N2C(=O)C3C4C=CC(CNC(=S)Nc5ccc(F)cc5)(O4)C3C2=O)cc1 (stereo unspecified) | i | i | i | nt | i | i
CCCC1=[N+](CC(C)=O)CCn2c(C)ccc21 | i | i | i | 43 | i | i
COc1cccc(Oc2ccc(N/C=C/C(=O)C(C)(C)C)cc2)c1 | i | i | i | 44 | i | i
CC(C)=CCc1c(-c2ccc(O)cc2O)oc2cc3c(c(O)c2c1=O)C=CC(C)(C)O3 | 31.4 | nt | i | nt | nt | i
COc1ccc(Br)cc1C1CC(=O)N2CN(C)CSC2=C1C#N (stereo unspecified) | i | i | i | i | i | i
